Data set [1] can be described thus: folding enthalpy; higher = less favourable; fluorescence melt of hairpins on a sequencing array, two-state fit. As to conditions: sodium 0.088 M. An outline of the steps: (§1)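 In 50 mM Na-HEPES pH 8.0 containing 25 mM NaCl, hairpins from the library on a sequenced MiSeq flow cell were imaged for Cy3 fluorescence at 2.5 °C steps up to 60 °C, with Cy3 and quencher oligos annealed. After normalisation to pre-quench Cy3 and to control constructs, two-state fits with bootstrapping gave melting temperature and folding enthalpy. Four replicates were combined by inverse-variance weighting, and fitted temperatures were shifted up by 9.35 °C to match UV melts.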

Data set [2] in a line: melting temperature; fluorescence melt of hairpins on a sequencing array, two-state fit, raised by 9.35 °C to match UV melts. As to conditions: sodium 0.088 M. An outline of the steps:
as §1

For the sequence GCAATCGGAAACGATCGC ((.((((....)))).)), the folding enthalpy in data set [1] is -36.4 kcal/mol. The Tm in data set [2] was 47.2 °C.
On to GCAATCGGAAACGGTTGC ((((.((....)).)))), for which, in data set [1], the folding enthalpy was -43.8 kcal/mol. The Tm in data set [2] was determined as 55.8 °C.
Taken in the same sequence, the figures for GCAATGAAAATTGC (((((....))))) were -22.7 kcal/mol and 50.7 °C.
Take GCAATGCGAAAGCAACGC ((..(((....)))..)): in data set [1], the folding enthalpy is -14.4 kcal/mol. The Tm in data set [2] was determined as 40.2 °C.
Regarding GCAATGCGAAAGCACTGC (((.(((....))).))), the folding enthalpy in data set [1] was -36.8 kcal/mol. Moreover, the Tm in data set [2] was determined as 51.6 °C.
Turning to GCAATGCGAAAGCAGCGC ((..(((....)))..)), the folding enthalpy in data set [1] was -18.8 kcal/mol. In addition, the Tm in data set [2] was found to be 55.9 °C.
In the same order, the values of GCAATGCGAAAGCATAGC ((.((((....)))).)) are -18.6 kcal/mol and 57.8 °C.
For GCAATGCGAAAGCCATGC (((..((....))..))), in data set [1], the folding enthalpy is -18.3 kcal/mol. Besides, the Tm in data set [2] turned out to be 37.8 °C.
In the same order, the values of GCAATGCGAAAGCGTAGC ((.(.((....)).).)) are -15.8 kcal/mol and 42.7 °C.
Taken in the same sequence, the figures for GCAATTGAAAAATTGC ((((((....)))))) were -32 kcal/mol and 53.4 °C.
In the same order, the values of GCAATTGGAAACAACTGC (((.(((....))).))) are -26.6 kcal/mol and 34.8 °C.
Take GCAATTGGAAACAATCGC ((.((((....)))).)): the folding enthalpy in data set [1] was -27.4 kcal/mol. For the same sequence, in data set [2], the Tm was 38.8 °C.
Taken in the same sequence, the figures for GCACAAGGAAACTCGTGC ((((.((....)).)))) were -31.4 kcal/mol and 43.8 °C.
Taken in the same sequence, the figures for GCACACCGAAAGGTTGC (((.(((....)))))) were -28.6 kcal/mol and 53.6 °C.
Take GCACACCGAAAGGTTTGC (((.(((....))).))): the folding enthalpy in data set [1] is -40.7 kcal/mol. Also, in data set [2], the Tm came out at 52.3 °C.
In the same order, the values of GCACACGAAAGTGAATGC ((((((....)))..))) are -23.9 kcal/mol and 42.8 °C.
Turning to GCACACGAAAGTGCGTGC ((((((....)))..))), in data set [1], the folding enthalpy is -17 kcal/mol. Further, the Tm in data set [2] worked out at 52.1 °C.
Taken in the same sequence, the figures for GCACACGAAAGTGGTGC ((((((....))).))) were -33 kcal/mol and 59.6 °C.
For GCACACGAAAGTGTGTGC ((((((....)))..))), the folding enthalpy in data set [1] is -18.9 kcal/mol. Moreover, the Tm in data set [2] worked out at 68.2 °C.
In the same order, the values of GCACACGGAAACGTACGC ((..(((....)))..)) are -25.2 kcal/mol and 35.6 °C.
Taken in the same sequence, the figures for GCACAGCGAAAGCACTGC (((..((....))..))) were -11.7 kcal/mol and 35.8 °C.
Taken in the same sequence, the figures for GCACAGCGAAAGCCCTGC (((..((....))..))) were -8.82 kcal/mol and 32.1 °C.
As to GCACAGCGAAAGCTTTGC (((.(((....))).))), the folding enthalpy in data set [1] was -41.2 kcal/mol. Moreover, the Tm in data set [2] was 51.8 °C.
Taken in the same sequence, the figures for GCACAGGGAAACCTGTAC (.(((((....))))).) were -12.6 kcal/mol and 40.3 °C.
For GCACATGGAAACATATGC (((.(((....))).))), the folding enthalpy in data set [1] was -26 kcal/mol. Also, the Tm in data set [2] was 36 °C.
With GCACATTCGAAAGAATGC (((..(((....)))))), in data set [1], the folding enthalpy was -13.8 kcal/mol. Further, the Tm in data set [2] was determined as 33 °C.
For GCACCAGGAAACTAGTGC ((((.((....)).)))), in data set [1], the folding enthalpy is -29.2 kcal/mol. Also, the Tm in data set [2] is 40.2 °C.
In the same order, the values of GCACCCCCGAAAGGGTGC (((..(((....)))))) are -30.6 kcal/mol and 66.6 °C.
In the same order, the values of GCACCCCGAAAGGGATGC (((.(((....))).))) are -40.6 kcal/mol and 57.5 °C.
In the same order, the values of GCACCCGAAAGGGAGTGC ((((((....)))..))) are -38.3 kcal/mol and 54 °C.
As for GCACCCGAAAGGGATGC ((((((....))).))), the folding enthalpy in data set [1] is -28.7 kcal/mol. For the same sequence, the Tm in data set [2] came to 60.5 °C.
In the same order, the values of GCACCCGAAAGGGCTGC ((((((....))).))) are -31.4 kcal/mol and 55.2 °C.
In the same order, the values of GCACCCGAAAGGGGTTGC ((((((....)))..))) are -15.4 kcal/mol and 52.3 °C.
GCACCCGGAAACGGGCGC ((.((((....)))).)): the folding enthalpy in data set [1] was -38 kcal/mol. Besides, the Tm in data set [2] worked out at 61.5 °C.
In the same order, the values of GCACCGCGAAAGCAATGC (((..((....))..))) are -8.2 kcal/mol and 27.3 °C.
GCACCGCGAAAGCAGGGC ((.(.((....)).).)): the folding enthalpy in data set [1] is -16 kcal/mol. Also, the Tm in data set [2] turned out to be 57.5 °C.

Values taken from the array DNA melting data of Ke et al. (doi:10.1101/2024.01.08.574731).
